Active and inactive are the calls of the source. The calls are words filed in the database; no cut-off is given here.
Key:
MCF7 [1] = assay: Induction of apoptosis in human MCF7 cells assessed as late apoptotic cells at 0.25 uM after 24 hrs by Annexin-V FITC/propidium iodide staining based flow cytometry (reference value: 0.290%); type: functional
MCF7 [2] = assay: Cell cycle arrest in human MCF7 cells assessed as accumulation at G1 phase at 0.50 uM after 48 hrs by propidium iodide staining based flow cytometry (reference value: 70.27%); type: functional
MCF7 [3] = assay: Induction of apoptosis in human MCF7 cells assessed as increase in caspase 3 expression level after 48 hrs by Western blot analysis; type: functional, cell-based
MCF7 [4] = assay: Cell cycle arrest in human MCF7 cells assessed as accumulation at G2/M phase at 0.25 uM after 48 hrs by propidium iodide staining based flow cytometry (reference value: 12.72%); type: functional
MCF7 [5] = assay: Induction of apoptosis in human MCF7 cells assessed as increase in ERK phosphorylation after 48 hrs by Western blot analysis; type: functional, cell-based
K562 = assay: Antiproliferative activity against human K562 cells after 72 hrs by MTT assay; type: functional, cell-based; settings: K562, 72 h
Summary of the method: (§1)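 Cells pre-incubated 24 h at 37 °C, 5% CO2 in 96-well plates, then exposed to a range of compound concentrations (DMSO ≤0.25%) for 72 h. Viable cells read by MTT colour at 570 nm. Performed in quadruplicate, repeated three times. IC50 reported as means ± SD, n = 3.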

MCF7 [6] = assay: Cell cycle arrest in human MCF7 cells assessed as accumulation at G1 phase at 1 uM after 48 hrs by propidium iodide staining based flow cytometry (reference value: 70.27%); type: functional
H22 [7] = assay: Antitumor activity against […] cells xenografted in ICR mouse assessed as inhibition of tumor volume at 20 mg/kg, iv qd administered for 14 consecutive days measured every 2 days relative to control; type: functional; settings: 14 days
Summary of the method: (§2)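 Male ICR mice, five weeks old, implanted s.c. in the right flank with 1 × 10^6 H22 cells. After 7 days, randomised into groups of eight. Given i.v. once daily for 14 days, 10 or 20 mg/kg in 10% DMF/2% poloxamer/88% saline; negative controls received 0.9% saline i.v., positive control 20 mg/kg oridonin. Body weight and tumour volume (L × W²/2) recorded every 2 days. Tumours excised and weighed at sacrifice; inhibition (%) = (1 − treated/control mean tumour weight) × 100.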

MCF7 [8] = assay: Induction of apoptosis in human MCF7 cells assessed as decrease in p53 expression level after 48 hrs by Western blot analysis; type: functional, cell-based
Summary of the method: (§3)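 MCF-7 cells treated 48 h with 0, 0.5, 1.0, 2.0 or 4.0 μM, then lysed on ice. 20 μg protein per lane run on 8–12% SDS-PAGE and transferred to PVDF. Probed overnight at 4 °C for caspase-3, pro-caspase-3, Bax, Bcl-2, p-ERK and p53, with fluorescent secondary antibodies. Densities normalised to β-actin; three independent experiments.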

MCF7 [9] = assay: Cell cycle arrest in human MCF7 cells assessed as accumulation at S phase at 1 uM after 48 hrs by propidium iodide staining based flow cytometry (reference value: 17.01%); type: functional
MCF7 [10] = assay: Induction of apoptosis in human MCF7 cells assessed as early apoptotic cells at 0.50 uM after 24 hrs by Annexin-V FITC/propidium iodide staining based flow cytometry (reference value: 1.60%); type: functional
MCF7 [11] = assay: Induction of apoptosis in human MCF7 cells assessed as viable cells at 2 uM after 24 hrs by Annexin-V FITC/propidium iodide staining based flow cytometry (reference value: 97.5%); type: functional; settings: MCF7, 24 h, read-out: Activity
Bel-7402 [12] = assay: Antiproliferative activity against human Bel7402 cells after 72 hrs by MTT assay; type: functional, cell-based; settings: Bel-7402, 72 h; summary of the method: as §1
MCF7 [13] = assay: Cell cycle arrest in human MCF7 cells assessed as accumulation at S phase at 2 uM after 48 hrs by propidium iodide staining based flow cytometry (reference value: 17.01%); type: functional
MCF7 [14] = assay: Cell cycle arrest in human MCF7 cells assessed as accumulation at G2/M phase at 0.50 uM after 48 hrs by propidium iodide staining based flow cytometry (reference value: 12.72%); type: functional
MCF7 [15] = assay: Induction of apoptosis in human MCF7 cells assessed as viable cells at 1 uM after 24 hrs by Annexin-V FITC/propidium iodide staining based flow cytometry (reference value: 97.5%); type: functional; settings: MCF7, 24 h, read-out: Activity
MCF7 [16] = assay: Cell cycle arrest in human MCF7 cells assessed as accumulation at G1 phase at 0.25 uM after 48 hrs by propidium iodide staining based flow cytometry (reference value: 70.27%); type: functional
Homo sapiens = species: Homo sapiens; assay: Antiproliferative activity against human KB/CP4 cells after 48 hrs by MTT assay; type: functional, cell-based
MCF7 [17] = assay: Antiproliferative activity against human MCF7 cells after 72 hrs by MTT assay; type: functional, cell-based; settings: MCF7, 72 h; summary of the method: as §1
Bel-7402 [18] = assay: Cytotoxicity against human Bel7402 cells assessed as decrease in cell viability after 24 hrs by LDH release assay; type: functional, cell-based
Summary of the method: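 MCF-7 and Bel-7402 cells seeded at ~5 × 10^3 per well for 24 h, then exposed to compounds. LDH released into the medium measured with CytoTox-ONE reagent (10 min, ambient temperature) followed by stop solution. Fluorescence read at ex 560/em 590 nm.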

MCF7 [19] = assay: Induction of apoptosis in human MCF7 cells assessed as viable cells at 0.25 uM after 24 hrs by Annexin-V FITC/propidium iodide staining based flow cytometry (reference value: 97.5%); type: functional; settings: MCF7, 24 h, read-out: Activity
MCF7 [20] = assay: Induction of apoptosis in human MCF7 cells assessed as early apoptotic cells at 2 uM after 24 hrs by Annexin-V FITC/propidium iodide staining based flow cytometry (reference value: 1.60%); type: functional
MCF7 [21] = assay: Cell cycle arrest in human MCF7 cells assessed as accumulation at G2/M phase at 2 uM after 48 hrs by propidium iodide staining based flow cytometry (reference value: 12.72%); type: functional
MCF7 [22] = assay: Induction of apoptosis in human MCF7 cells assessed as early apoptotic cells at 1 uM after 24 hrs by Annexin-V FITC/propidium iodide staining based flow cytometry (reference value: 1.60%); type: functional
MCF7 [23] = assay: Cell cycle arrest in human MCF7 cells assessed as accumulation at G1 phase at 2 uM after 48 hrs by propidium iodide staining based flow cytometry (reference value: 70.27%); type: functional
MGC-803 = assay: Antiproliferative activity against human MGC803 cells after 72 hrs by MTT assay; type: functional, cell-based; settings: MGC-803, 72 h; summary of the method: as §1
MCF7 [24] = assay: Induction of apoptosis in human MCF7 cells after 24 hrs by Annexin-V FITC/propidium iodide staining based flow cytometry; type: functional, cell-based
KB 3-1 = assay: Antiproliferative activity against human KB-3-1 cells after 48 hrs by MTT assay; type: functional, cell-based
MCF7 [25] = assay: Induction of apoptosis in human MCF7 cells assessed as necrotic cells at 0.50 uM after 24 hrs by Annexin-V FITC/propidium iodide staining based flow cytometry (reference value: 0.610%); type: functional
MCF7 [26] = assay: Induction of apoptosis in human MCF7 cells assessed as decrease in Bcl2 expression level after 48 hrs by Western blot analysis; type: functional, cell-based; summary of the method: as §3
H22 [27] = assay: Antitumor activity against […] cells xenografted in ICR mouse assessed as decrease in tumor weight at 10 to 20 mg/kg, iv qd administered for 14 consecutive days measured every 2 days; type: functional, organism-based; summary of the method: as §2

`C=C1C(=O)[C@@]23C(=O)OC[C@]4(C=CCC(C)(C)[C@H]4C=O)[C@@H]2CC[C@@H]1[C@H]3OC(=O)c1ccc(F)cc1` was tested, and the Activity (MCF7 [1]) was 5.51%, the Activity (MCF7 [2]) was 64.82% and the Activity (MCF7 [3]) was “Dose-dependent effect”. The Activity (MCF7 [4]) was 14.06%, the Activity (MCF7 [5]) was “Dose-dependent effect” and the IC50 (K562) was 0.69 µM. The Activity (MCF7 [6]) was 63.35%, the inhibition in vivo at 20 mg/kg (H22 [7]) was 52.5% and the Activity (MCF7 [8]) was “Dose-dependent effect”. For the same molecule, the Activity (MCF7 [9]) was 15.43%, the Activity (MCF7 [10]) was 9.75% and the viability at 2 µM (MCF7 [11]) was 58.6%. The IC50 (Bel-7402 [12]) was 1.8 µM, the Activity (MCF7 [13]) was 17.71% and the Activity (MCF7 [14]) was 19.47%. For the same molecule, the viability at 1 µM (MCF7 [15]) was 72%, the Activity (MCF7 [16]) was 67.64% and the Activity (Homo sapiens) was “Active”. For the same molecule, the IC50 (MCF7 [17]) was 0.68 µM, the Activity (Bel-7402 [18]) was “inactive” and the viability at 0.25 µM (MCF7 [19]) was 87.2%. It also gave an Activity (MCF7 [20]) of 14%, an Activity (MCF7 [21]) of 24.8% and an Activity (MCF7 [22]) of 10.2%. For the same molecule, the Activity (MCF7 [23]) was 57.49%, the IC50 (MGC-803) was 2.2 µM and the Activity (MCF7 [24]) was “Dose-dependent effect”. For the same molecule, the Activity (KB 3-1) was “Active”, the Activity (MCF7 [25]) was 0.901% and the Activity (MCF7 [26]) was “Dose-dependent effect”. The Activity (H22 [27]) was “Active”.
